In ChEMBL document CHEMBL1629487, “Synthesis and in vitro antimicrobial evaluation of novel fluoroquinolone derivatives” (2010):
In brackets after ≈: the same amount, converted by molar mass.

How the values were obtained:
Proteus vulgaris = test: Antimicrobial activity against Proteus vulgaris ATCC 49132 after 18 to 24 hrs by microbroth dilution method; assay type: functional
How it was run: (§1)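 Bacteria were cultured in Mueller Hinton broth in 96-well microtiter plates, and the suspensions were added to MHB containing varying concentrations of test compound. Plates were incubated at 37 °C for 18–24 h, then read visually with a reading mirror and spectrophotometrically at 450 nm. MIC was taken as the lowest concentration giving complete suppression of visible growth.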

Pseudomonas aeruginosa = test: Antimicrobial activity against Pseudomonas aeruginosa ATCC 10145 after 18 to 24 hrs by microbroth dilution method; assay type: functional; how it was run: as §1
Vibrio parahaemolyticus = test: Antimicrobial activity against Vibrio parahaemolyticus ATCC 17802 after 18 to 24 hrs by microbroth dilution method; assay type: functional; how it was run: as §1
Shigella boydii = test: Antimicrobial activity against Shigella boydii ATCC 9207 after 18 to 24 hrs by microbroth dilution method; assay type: functional; how it was run: as §1
Klebsiella pneumoniae = test: Antimicrobial activity against Klebsiella pneumoniae ATCC 10031 after 18 to 24 hrs by microbroth dilution method; assay type: functional; how it was run: as §1
Streptococcus mitis = test: Antimicrobial activity against Streptococcus mitis ATCC 6249 after 18 to 24 hrs by microbroth dilution method; assay type: functional; how it was run: as §1
Salmonella paratyphi = test: Antimicrobial activity against Salmonella paratyphi A ATCC 9150 after 18 to 24 hrs by microbroth dilution method; assay type: functional, Salmonella enterica subsp. enterica serovar Paratyphi A; conditions: Salmonella enterica
How it was run: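 Broth microdilution in 96-well plates; bacteria grown in Mueller Hinton broth with varying concentrations of test compound, incubated at 37 °C for 18–24 h. Plates read visually with a reading mirror and spectrophotometrically at 450 nm. MIC taken as lowest concentration giving complete suppression of visible growth.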

Cryptococcus neoformans = test: Antimicrobial activity against Cryptococcus neoformans ATCC 14116 after 18 to 24 hrs by microbroth dilution method; assay type: functional
How it was run: as §1, with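 “Fungal isolates” for “Bacteria”, “cultivated” for “cultured”, “Sabouraud's” for “Mueller Hinton”, “SDB” for “MHB”, “completely suppressing” for “giving complete suppression of”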

Bacillus subtilis = test: Antimicrobial activity against Bacillus subtilis ATCC 11774 after 18 to 24 hrs by microbroth dilution method; assay type: functional; how it was run: as §1
Aeromonas hydrophila = test: Antimicrobial activity against Aeromonas hydrophila ATCC 7966 after 18 to 24 hrs by microbroth dilution method; assay type: functional; how it was run: as §1
Streptococcus salivarius = test: Antimicrobial activity against Streptococcus salivarius ATCC 13419 after 18 to 24 hrs by microbroth dilution method; assay type: functional; how it was run: as §1
Staphylococcus aureus = test: Antimicrobial activity against Staphylococcus aureus ATCC 11632 after 18 to 24 hrs by microbroth dilution method; assay type: functional; how it was run: as §1
Proteus mirabilis = test: Antimicrobial activity against Proteus mirabilis ATCC 7002 after 18 to 24 hrs by microbroth dilution method; assay type: functional; how it was run: as §1
Streptococcus sanguinis = test: Antimicrobial activity against Streptococcus sanguinis ATCC 10556 after 18 to 24 hrs by microbroth dilution method; assay type: functional; how it was run: as §1
Vibrio alginolyticus = test: Antimicrobial activity against Vibrio alginolyticus ATCC 17749 after 18 to 24 hrs by microbroth dilution method; assay type: functional; how it was run: as §1
Candida albicans = test: Antimicrobial activity against Candida albicans ATCC 90028 after 18 to 24 hrs by microbroth dilution method; assay type: functional
How it was run: as §1, with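 “Fungal isolates” for “Bacteria”, “cultivated” for “cultured”, “Sabouraud's” for “Mueller Hinton”, “SDB” for “MHB”, “completely suppressing” for “giving complete suppression of”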

SMILES	MIC (Proteus vulgaris)	MIC (Pseudomonas aeruginosa)	MIC (Vibrio parahaemolyticus)	MIC (Shigella boydii)	MIC (Klebsiella pneumoniae)	MIC (Streptococcus mitis)	MIC (Salmonella paratyphi)	MIC (Cryptococcus neoformans)	MIC (Bacillus subtilis)	MIC (Aeromonas hydrophila)	MIC (Streptococcus salivarius)	MIC (Staphylococcus aureus)	MIC (Proteus mirabilis)	MIC (Streptococcus sanguinis)	MIC (Vibrio alginolyticus)	MIC (Candida albicans)
CCn1cc(C(=O)O)c(=O)c2cc(F)c(N3CCC(NC)CC3)c(F)c21	1.25 mg/L (≈ 3.42 µM)	1 mg/L (≈ 2.74 µM)	0.5 mg/L (≈ 1.37 µM)	1 mg/L (≈ 2.74 µM)	5 mg/L (≈ 13.7 µM)	2.5 mg/L (≈ 6.84 µM)	5 mg/L (≈ 13.7 µM)	1.82 mg/L (≈ 4.98 µM)	1.25 mg/L (≈ 3.42 µM)	2 mg/L (≈ 5.47 µM)	2.5 mg/L (≈ 6.84 µM)	2.5 mg/L (≈ 6.84 µM)	1.25 mg/L (≈ 3.42 µM)	2 mg/L (≈ 5.47 µM)	2.5 mg/L (≈ 6.84 µM)	
CCn1cc(C(=O)O)c(=O)c2cc(F)c(N3CCC(C)CC3)c(F)c21	1 mg/L (≈ 2.85 µM)		1.5 mg/L (≈ 4.28 µM)		1.5 mg/L (≈ 4.28 µM)	1 mg/L (≈ 2.85 µM)			5 mg/L (≈ 14.3 µM)		2.5 mg/L (≈ 7.14 µM)		2.5 mg/L (≈ 7.14 µM)			
CCn1cc(C(=O)O)c(=O)c2cc(F)c(N3CCC(N4CCCCC4)CC3)c(F)c21	1.25 mg/L (≈ 2.98 µM)		2.5 mg/L (≈ 5.96 µM)	1 mg/L (≈ 2.38 µM)	2.5 mg/L (≈ 5.96 µM)	2.5 mg/L (≈ 5.96 µM)	1 mg/L (≈ 2.38 µM)			0.5 mg/L (≈ 1.19 µM)	2.5 mg/L (≈ 5.96 µM)	2.5 mg/L (≈ 5.96 µM)	1.25 mg/L (≈ 2.98 µM)			
CCn1cc(C(=O)O)c(=O)c2cc(F)c(N3CCC(CO)CC3)c(F)c21	1.25 mg/L (≈ 3.41 µM)	1.5 mg/L (≈ 4.09 µM)	1.25 mg/L (≈ 3.41 µM)	0.5 mg/L (≈ 1.36 µM)	2.5 mg/L (≈ 6.82 µM)	2.5 mg/L (≈ 6.82 µM)	5 mg/L (≈ 13.6 µM)	4.19 mg/L (≈ 11.4 µM)	1 mg/L (≈ 2.73 µM)	1 mg/L (≈ 2.73 µM)	1.25 mg/L (≈ 3.41 µM)	1.25 mg/L (≈ 3.41 µM)	1.25 mg/L (≈ 3.41 µM)	2 mg/L (≈ 5.46 µM)	1 mg/L (≈ 2.73 µM)	183 mg/L (≈ 500 µM)
CCn1cc(C(=O)O)c(=O)c2cc(F)c(N3CCC(Br)CC3)c(F)c21	2.5 mg/L (≈ 6.02 µM)		5 mg/L (≈ 12 µM)	1 mg/L (≈ 2.41 µM)	5 mg/L (≈ 12 µM)	1 mg/L (≈ 2.41 µM)		1.03 mg/L (≈ 2.48 µM)	2.5 mg/L (≈ 6.02 µM)	1.5 mg/L (≈ 3.61 µM)	2.5 mg/L (≈ 6.02 µM)	5 mg/L (≈ 12 µM)	5 mg/L (≈ 12 µM)			415 mg/L (≈ 999 µM)
O=C(O)c1cn(C2CC2)c2cc(N3CCNCC3)c(F)cc2c1=O [CIPROFLOXACIN]	3 mg/L (≈ 9.05 µM)		8 mg/L (≈ 24.1 µM)	2.5 mg/L (≈ 7.54 µM)	1.5 mg/L (≈ 4.53 µM)	2.5 mg/L (≈ 7.54 µM)	4 mg/L (≈ 12.1 µM)		1.5 mg/L (≈ 4.53 µM)	3 mg/L (≈ 9.05 µM)	1.5 mg/L (≈ 4.53 µM)	1 mg/L (≈ 3.02 µM)	6 mg/L (≈ 18.1 µM)	4 mg/L (≈ 12.1 µM)	2 mg/L (≈ 6.04 µM)	
CCn1cc(C(=O)O)c(=O)c2cc(F)c(N3CCNCC3)cc21 [NORFLOXACIN]								4.88 mg/L (≈ 15.3 µM)								312 mg/L (≈ 979 µM)
